We go through 15 compounds from ChEMBL document CHEMBL2331242, “Amberlite IR-120H catalyzed MCR: design, synthesis and crystal structure analysis of 1,8-dioxodecahydroacridines as potential inhibitors of sirtuins” (Bioorg Med Chem Lett, 2013).

Sequence of NAD-dependent histone deacetylase SIR2 (Saccharomyces cerevisiae S288c) (P06700 whole entry): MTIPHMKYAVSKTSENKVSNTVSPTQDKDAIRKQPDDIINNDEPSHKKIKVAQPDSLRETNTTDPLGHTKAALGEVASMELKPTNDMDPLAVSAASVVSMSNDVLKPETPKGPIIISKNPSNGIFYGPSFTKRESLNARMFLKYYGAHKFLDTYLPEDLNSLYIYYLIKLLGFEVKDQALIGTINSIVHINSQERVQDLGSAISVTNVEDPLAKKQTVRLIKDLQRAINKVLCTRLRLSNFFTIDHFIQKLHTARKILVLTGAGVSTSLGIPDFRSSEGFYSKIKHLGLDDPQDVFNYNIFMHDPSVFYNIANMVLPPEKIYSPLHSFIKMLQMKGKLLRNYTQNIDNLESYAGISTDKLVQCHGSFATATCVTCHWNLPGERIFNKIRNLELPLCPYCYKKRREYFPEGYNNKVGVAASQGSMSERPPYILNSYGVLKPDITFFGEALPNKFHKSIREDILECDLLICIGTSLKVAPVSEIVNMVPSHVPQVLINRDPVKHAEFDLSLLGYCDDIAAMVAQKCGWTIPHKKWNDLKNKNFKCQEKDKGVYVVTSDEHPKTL

The assay has as its target NAD-dependent histone deacetylase SIR2 (Saccharomyces cerevisiae S288c) (UniProt P06700). The experiment in a line: Inhibition of yeast TEL::-URA3 Sir2 assessed as growth inhibition of yeast at 50 uM after 24 to 48 hrs. An outline of the steps: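 Yeast cell-based reporter silencing screen for Sir2, the yeast homologue of SIRT1. Strain TEL::URA3 (MATα ura3-52 lys2-801 ade2-101 trpΔ63 his3Δ200 leu2-Δ1 TEL adh4::URA3) carries URA3 inserted at a telomeric locus, where Sir2 silences it. Inhibition was scored as inhibition of growth of this strain in the presence of 5-fluoroorotic acid. Compounds were tested at 50 µM, with splitomicin as the reference inhibitor.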
Broadly, the inhibition is the drop in the measured response relative to a control, in per cent. Consider `CC1(C)CC(=O)C2=C(C1)N(c1ccc(Cl)cc1)C1=C(C(=O)CC(C)(C)C1)C2c1cccc([N+](=O)[O-])c1`, for which the inhibition was 29.2%. Under `CC1(C)CC(=O)C2=C(C1)N(c1ccc(I)cc1)C1=C(C(=O)CC(C)(C)C1)C2c1cccc(O)c1` stands 41.1%; under `CC1(C)CC(=O)C2=C(C1)N(c1ccc(F)cc1)C1=C(C(=O)CC(C)(C)C1)C2c1cccc(F)c1`, 28.4%; under `CC1(C)CC(=O)C2=C(C1)N(c1ccccc1)C1=C(C(=O)CC(C)(C)C1)C2c1ccccc1O`, 15.6%. For `CC1(C)CC(=O)C2=C(C1)N(c1ccccc1I)C1=C(C(=O)CC(C)(C)C1)C2c1cccc(O)c1`, the inhibition is 23.7%. In the case of `CCOC(=O)c1c(N2C3=C(C(=O)CC(C)(C)C3)C(c3cccs3)C3=C2CC(C)(C)CC3=O)sc2c1CCCC2`, the inhibition turned out to be 16.2%. On to `CC1(C)CC(=O)C2=C(C1)N(c1ccc(Br)cc1)C1=C(C(=O)CC(C)(C)C1)C2c1ccc2ccccc2c1`, for which the inhibition worked out at 10.6%. Under `CC1(C)CC(=O)C2=C(C1)N(c1ccc(I)cc1)C1=C(C(=O)CC(C)(C)C1)C2c1cccc([N+](=O)[O-])c1` stands 35.2%. Regarding `CC(=O)c1ccc(N2C3=C(C(=O)CC(C)(C)C3)C(c3cccc(O)c3)C3=C2CC(C)(C)CC3=O)cc1`, the inhibition was 12.8%. Under `CC1(C)CC(=O)C2=C(C1)N(c1ccc(C(F)(F)F)cc1)C1=C(C(=O)CC(C)(C)C1)C2c1cccc(O)c1` stands 28.5%.

For `Cc1ccc(N2C3=C(C(=O)CC(C)(C)C3)C(c3cccc(O)c3)C3=C2CC(C)(C)CC3=O)cc1`, the inhibition was 30.2%. In the case of `CC1(C)CC(=O)C2=C(C1)N(c1ccc(I)cc1)C1=C(C(=O)CC(C)(C)C1)C2c1cccs1`, the inhibition was determined as 13%. As to `CC1(C)CC(=O)C2=C(C1)N(c1ccc(C#N)cc1)C1=C(C(=O)CC(C)(C)C1)C2c1cccc(O)c1`, the inhibition is 17.9%. Take `CC1(C)CC(=O)C2=C(C1)N(c1ccc(F)cc1)C1=C(C(=O)CC(C)(C)C1)C2c1cccc(O)c1`: the inhibition came out at 33.5%. Take `CC1(C)CC(=O)C2=C(C1)N(c1ccc(Br)cc1)C1=C(C(=O)CC(C)(C)C1)C2c1cccc(O)c1`: the inhibition stood at 32.5%.
